# Laboratory results published in ChEMBL document CHEMBL4038284, “Synthesis of novel quinoline-based 4,5-dihydro-1H-pyrazoles as potential anticancer, antifungal, antibacterial and antiprotozoal agents” (Eur J Med Chem, 2017).
# Tests used:
# Format in all cases: functional
# DU-145 = assay: Growth inhibition of human DU145 cells incubated for 48 hrs by sulforhodamine B assay; conditions: DU-145, 48 h; for CC50: read-out: LC50 (the source's name)
# Method in brief: (§1)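 NCI five-dose SRB assay (100, 10, 1.0, 0.1, 0.01 µM) with 48 h exposure in RPMI-1640 with 5% FBS and 2 mM L-glutamine. Cells fixed with TCA and stained with SRB, read at 515 nm. GI50 is the concentration where [(Ti−Tz)/(C−Tz)]×100 = 50.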
# SNB-75 = assay: Growth inhibition of human SNB75 cells incubated for 48 hrs by sulforhodamine B assay; conditions: SNB-75, 48 h; for CC50: read-out: LC50 (the source's name)
# Method in brief: (§2)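 NCI 60-line screen. Cells in RPMI-1640 with 5% FBS and 2 mM L-glutamine, preincubated 24 h, then time-zero plates TCA-fixed. Compounds from DMSO stocks given at five final concentrations (100, 10, 1.0, 0.1, 0.01 µM) for 48 h at 37 °C, 5% CO2. Cells fixed with 10% TCA, SRB-stained, read at 515 nm. GI50 is the concentration giving 50% lower net protein increase versus control.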
# SK-OV-3 = assay: Growth inhibition of human SKOV3 cells incubated for 48 hrs by sulforhodamine B assay; conditions: SK-OV-3, 48 h; for CC50: read-out: LC50 (the source's name); method in brief: as §2
# SR = assay: Growth inhibition of human SR cells incubated for 48 hrs by sulforhodamine B assay; conditions: for CC50: read-out: LC50 (the source's name); method in brief: as §2
# SK-MEL-5 = assay: Growth inhibition of human SK-MEL-5 cells incubated for 48 hrs by sulforhodamine B assay; conditions: SK-MEL-5, 48 h; for CC50: read-out: LC50 (the source's name); method in brief: as §2
# SW-620 = assay: Growth inhibition of human SW620 cells incubated for 48 hrs by sulforhodamine B assay; conditions: SW-620, 48 h; for CC50: read-out: LC50 (the source's name)
# Method in brief: (§3)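 NCI-60 panel cells grown in RPMI-1640 with 5% FBS and 2 mM L-glutamine, preincubated 24 h at 37 °C/5% CO2. Time-zero plates were TCA-fixed at compound addition. DMSO stocks were diluted in medium and tested at five final concentrations (100, 10, 1.0, 0.1, 0.01 µM) for 48 h. Cells were TCA-fixed, stained with SRB and read at 515 nm. GI50 = 50% lower net protein increase versus control.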
# KM12 = assay: Growth inhibition of human KM12 cells incubated for 48 hrs by sulforhodamine B assay; conditions: KM12, 48 h; for CC50: read-out: LC50 (the source's name)
# Method in brief: (§4)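 Five-dose NCI SRB assay at 100, 10, 1.0, 0.1 and 0.01 μM for 48 h at 37 °C, 5% CO2. Medium was RPMI-1640 with 5% FBS and 2 mM glutamine. Time-zero plates were TCA-fixed at compound addition, A515 read after SRB staining. GI50 was solved from [(Ti−Tz)/(C−Tz)]×100 = 50. Values beyond the tested range are given as > or <.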
# HCT-15 = assay: Growth inhibition of human HCT15 cells incubated for 48 hrs by sulforhodamine B assay; conditions: HCT-15, 48 h; for CC50: read-out: LC50 (the source's name); method in brief: as §2
# OVCAR-8 = assay: Growth inhibition of human OVCAR8 cells incubated for 48 hrs by sulforhodamine B assay; conditions: OVCAR-8, 48 h; method in brief: as §4
# 786-0 = assay: Growth inhibition of human 786-0 cells incubated for 48 hrs by sulforhodamine B assay; conditions: 786-0, 48 h; method in brief: as §1
# A549 = assay: Growth inhibition of human A549/ATCC cells incubated for 48 hrs by sulforhodamine B assay; conditions: A549, 48 h; method in brief: as §2
# HCC 2998 = assay: Growth inhibition of human HCC2998 cells incubated for 48 hrs by sulforhodamine B assay; conditions: HCC 2998, 48 h; for CC50: read-out: LC50 (the source's name); method in brief: as §2
# MDA-MB-231 = assay: Growth inhibition of human MDA-MB-231 cells incubated for 48 hrs by sulforhodamine B assay; conditions: MDA-MB-231, 48 h; for CC50: read-out: LC50 (the source's name); method in brief: as §4
# SNB-19 = assay: Growth inhibition of human SNB19 cells incubated for 48 hrs by sulforhodamine B assay; conditions: SNB-19, 48 h; for CC50: read-out: LC50 (the source's name); method in brief: as §3
# M14 = assay: Growth inhibition of human M14 cells incubated for 48 hrs by sulforhodamine B assay; conditions: M14, 48 h; for CC50: read-out: LC50 (the source's name); method in brief: as §4
# EKVX = assay: Growth inhibition of human EKVX cells incubated for 48 hrs by sulforhodamine B assay; method in brief: as §1
# K562 = assay: Growth inhibition of human K562 cells incubated for 48 hrs by sulforhodamine B assay; conditions: K562, 48 h; for CC50: read-out: LC50 (the source's name); method in brief: as §2
# BT-549 = assay: Growth inhibition of human BT549 cells incubated for 48 hrs by sulforhodamine B assay; conditions: BT-549, 48 h; for CC50: read-out: LC50 (the source's name); method in brief: as §1
# SF-295 = assay: Growth inhibition of human SF295 cells incubated for 48 hrs by sulforhodamine B assay; conditions: SF-295, 48 h; for CC50: read-out: LC50 (the source's name); method in brief: as §4
# UO-31 = assay: Growth inhibition of human UO31 cells incubated for 48 hrs by sulforhodamine B assay; conditions: UO-31, 48 h; method in brief: as §3
# MDA-MB-435 = assay: Growth inhibition of human MDA-MB-435 cells incubated for 48 hrs by sulforhodamine B assay; conditions: MDA-MB-435, 48 h; for CC50: read-out: LC50 (the source's name); method in brief: as §4
# OVCAR-3 = assay: Growth inhibition of human OVCAR3 cells incubated for 48 hrs by sulforhodamine B assay; conditions: OVCAR-3, 48 h; for CC50: read-out: LC50 (the source's name); method in brief: as §4
# MOLT-4 = assay: Growth inhibition of human MOLT4 cells incubated for 48 hrs by sulforhodamine B assay; conditions: MOLT-4, 48 h; for CC50: read-out: LC50 (the source's name); method in brief: as §2
# NCI/ADR-RES = assay: Growth inhibition of human NCI/ADR-RES cells incubated for 48 hrs by sulforhodamine B assay; conditions: for CC50: read-out: LC50 (the source's name); method in brief: as §2
# IGROV-1 = assay: Growth inhibition of human IGROV1 cells incubated for 48 hrs by sulforhodamine B assay; conditions: IGROV-1, 48 h; for CC50: read-out: LC50 (the source's name); method in brief: as §2
# NCI-H226 = assay: Growth inhibition of human NCI-H226 cells incubated for 48 hrs by sulforhodamine B assay; conditions: NCI-H226, 48 h; for CC50: read-out: LC50 (the source's name); method in brief: as §2
# A498 = assay: Growth inhibition of human A498 cells incubated for 48 hrs by sulforhodamine B assay; conditions: A498, 48 h; for CC50: read-out: LC50 (the source's name); method in brief: as §2
# Hs-578T = assay: Growth inhibition of human Hs578T cells incubated for 48 hrs by sulforhodamine B assay; conditions: for CC50: read-out: LC50 (the source's name); method in brief: as §4
# NCI-H322M = assay: Growth inhibition of human NCI-H322M cells incubated for 48 hrs by sulforhodamine B assay; conditions: for CC50: read-out: LC50 (the source's name); method in brief: as §4
# COLO 205 = assay: Growth inhibition of human COLO205 cells incubated for 48 hrs by sulforhodamine B assay; conditions: COLO 205, 48 h; for CC50: read-out: LC50 (the source's name); method in brief: as §1
# MDA-MB-468 = assay: Growth inhibition of human MDA-MB-468 cells incubated for 48 hrs by sulforhodamine B assay; conditions: MDA-MB-468, 48 h; for CC50: read-out: LC50 (the source's name); method in brief: as §4
smiles,measurement,setting,value
O=CN1N=C(c2ccc(Cl)cc2)CC1c1cccc(Nc2ccnc3cc(Cl)ccc23)c1 (configuration not stated),GI50,DU-145,2800 nM
same,CC50,DU-145,> 100000 nM
same,GI50,SNB-75,1700 nM
same,CC50,SNB-75,> 100000 nM
same,GI50,SK-OV-3,2900 nM
same,CC50,SK-OV-3,> 100000 nM
same,GI50,SR,400 nM
same,CC50,SR,> 100000 nM
same,GI50,SK-MEL-5,540 nM
same,CC50,SK-MEL-5,5050 nM
same,GI50,SW-620,1610 nM
same,CC50,SW-620,> 100000 nM
same,GI50,KM12,1220 nM
same,CC50,KM12,> 100000 nM
same,GI50,HCT-15,1360 nM
same,CC50,HCT-15,> 100000 nM
same,GI50,OVCAR-8,1920 nM
same,LC50 (concentration causing 50% net cell kill),OVCAR-8,> 100000 nM
same,GI50,786-0,2960 nM
same,LC50,786-0,62700 nM
same,GI50,A549,2030 nM
same,LC50 (concentration giving 50% net cell kill),A549,> 100000 nM
same,GI50,HCC 2998,3120 nM
same,CC50,HCC 2998,> 100000 nM
same,GI50,MDA-MB-231,2740 nM
same,CC50,MDA-MB-231,> 100000 nM
same,GI50,SNB-19,4190 nM
same,CC50,SNB-19,> 100000 nM
same,GI50,M14,1550 nM
same,CC50,M14,> 100000 nM
same,GI50,EKVX,1590 nM
same,LC50,EKVX,> 100000 nM
same,GI50,K562,390 nM
same,CC50,K562,> 100000 nM
same,GI50,BT-549,1780 nM
same,CC50,BT-549,> 100000 nM
same,GI50,SF-295,500 nM
same,CC50,SF-295,> 100000 nM
same,GI50,UO-31,1700 nM
same,CC50,UO-31; read-out: LC50 (the source's name),> 100000 nM
same,GI50,MDA-MB-435,380 nM
same,CC50,MDA-MB-435,> 100000 nM
same,GI50,OVCAR-3,1100 nM
same,CC50,OVCAR-3,83300 nM
same,GI50,MOLT-4,1130 nM
same,CC50,MOLT-4,> 100000 nM
same,GI50,NCI/ADR-RES,780 nM
same,CC50,NCI/ADR-RES,> 100000 nM
same,GI50,IGROV-1,1440 nM
same,CC50,IGROV-1,> 100000 nM
same,GI50,NCI-H226,1870 nM
same,CC50,NCI-H226,> 100000 nM
same,GI50,A498,980 nM
same,CC50,A498,> 100000 nM
same,GI50,Hs-578T,3230 nM
same,CC50,Hs-578T,> 100000 nM
same,GI50,NCI-H322M,5520 nM
same,CC50,NCI-H322M,> 100000 nM
same,GI50,COLO 205,1430 nM
same,CC50,COLO 205,21400 nM
same,GI50,MDA-MB-468,280 nM
same,CC50,MDA-MB-468,> 100000 nM
COc1ccc(C(=O)/C=C/c2cccc(Nc3ccnc4cc(Cl)ccc34)c2)cc1,GI50,DU-145,2450 nM
same,CC50,DU-145,> 100000 nM
same,GI50,SNB-75,1510 nM
same,CC50,SNB-75,> 100000 nM
same,GI50,SK-OV-3,2220 nM
same,CC50,SK-OV-3,> 100000 nM
same,GI50,SR,490 nM
same,CC50,SR,> 100000 nM
same,GI50,SK-MEL-5,1320 nM
same,CC50,SK-MEL-5,> 100000 nM
same,GI50,SW-620,1980 nM
same,CC50,SW-620,> 100000 nM
same,GI50,KM12,2450 nM
same,CC50,KM12,> 100000 nM
same,GI50,HCT-15,2040 nM
same,CC50,HCT-15,> 100000 nM
same,GI50,OVCAR-8,2260 nM
same,LC50 (concentration causing 50% net cell kill),OVCAR-8,> 100000 nM
same,GI50,786-0,1480 nM
same,LC50,786-0,77700 nM
same,GI50,A549,2780 nM
same,LC50 (concentration giving 50% net cell kill),A549,> 100000 nM
same,CC50,HCC 2998,> 100000 nM
same,GI50,MDA-MB-231,1910 nM
same,CC50,MDA-MB-231,> 100000 nM
same,GI50,SNB-19,2260 nM
same,CC50,SNB-19,> 100000 nM
same,GI50,M14,1600 nM
same,CC50,M14,> 100000 nM
same,GI50,EKVX,1750 nM
same,LC50,EKVX,> 100000 nM
same,GI50,K562,1640 nM
same,CC50,K562,83800 nM
same,GI50,BT-549,1870 nM
same,CC50,BT-549,> 100000 nM
same,GI50,SF-295,690 nM
same,CC50,SF-295,> 100000 nM
same,GI50,UO-31,1030 nM
same,GI50,MDA-MB-435,2130 nM
same,CC50,MDA-MB-435,> 100000 nM
same,GI50,OVCAR-3,1690 nM
same,CC50,OVCAR-3,> 100000 nM
same,GI50,MOLT-4,2900 nM
same,CC50,MOLT-4,> 100000 nM
same,GI50,NCI/ADR-RES,1160 nM
same,CC50,NCI/ADR-RES,> 100000 nM
same,GI50,IGROV-1,1440 nM
same,CC50,IGROV-1,> 100000 nM
same,GI50,NCI-H226,1780 nM
same,CC50,NCI-H226,> 100000 nM
same,GI50,A498,3000 nM
same,CC50,A498,> 100000 nM
same,GI50,Hs-578T,3180 nM
same,CC50,Hs-578T,> 100000 nM
same,GI50,NCI-H322M,2690 nM
same,CC50,NCI-H322M,> 100000 nM
same,GI50,COLO 205,3850 nM
same,CC50,COLO 205,> 100000 nM
same,GI50,MDA-MB-468,580 nM
same,CC50,MDA-MB-468,> 100000 nM
